ChEMBL document CHEMBL1138784, “Rational design, synthesis, and biological evaluation of bis(pyrimido[5,6,1-de]acridines) and bis(pyrazolo[3,4,5-kl]acridine-5-carboxamides) as new anticancer agents” (J Med Chem, 2004)

What was measured:
NCI-H460 [1] = assay: Percent growth of lung NCI-H460 cell line was determined at 10e-6 M concentration after 48 hr of exposing; format: functional, Homo sapiens
How it was run: (§1)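 NCI sulforhodamine B screen. Cells seeded by growth rate, 24 h drug-free, then 48 h exposure to 10^-8, 10^-6 or 10^-5 M. Protein-stain optical density expressed as percent growth relative to untreated control (100%); negative values indicate cell kill.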

786-0 [2] = assay: Percent growth of renal 786-O cell line was determined at 10e-6 M concentration after 48 h of exposing; format: functional, Homo sapiens; how it was run: as §1
[3] = Cytotoxicity against human MKN45 cancer cell line was determined after 1 hr; format: cell-based; details: Cancer cell lines
How it was run: (§2)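 MTT colorimetric assay. Cells seeded by growth characteristics and preincubated 24 h, then exposed to drug for 1 h or 144 h at 37 °C, 5% CO2. H460M, MKN45 and PC-3 were grown in RPMI 1640 with 10% FCS. HCT116 was grown in D-MEM with 10% FBS and 2 mM glutamine.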

DU-145 [4] = assay: Percent growth of prostate DU-145 cell line was determined at 10e-8 M concentration after 48 h of exposing; format: functional, Homo sapiens
[5] = Cytotoxicity against human LoVo cancer cell line was determined after 1 hr; format: cell-based
How it was run: (§3)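 MTT assay on doxorubicin-sensitive LoVo and resistant LoVo/Dx cells, 24 h preincubation, then 1 h or 144 h drug exposure at 37 °C, 5% CO2. IC50 in nM. Resistance index is IC50 on LoVo/Dx divided by IC50 on LoVo.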

LoVo [6] = assay: Ratio of IC50 against sensitive LoVo cell line and that of doxorubicin resistance LoVo cell line was determined after 1 hr exposure; format: functional, Homo sapiens
SNB-19 [7] = assay: Percent growth of CNS SNB-19 cell line was determined at 10e-8 M concentration after 48 hr of exposing; format: functional, Homo sapiens; how it was run: as §1
OVCAR-4 [8] = assay: Percent growth of ovarian OVCAR-4 cell line was determined at 10e-6 M concentration after 48 hr of exposing; format: functional, Homo sapiens; how it was run: as §1
[9] = Cytotoxicity against human PC3 cancer cell line was determined after 1 hr; format: cell-based; details: Cancer cell lines; how it was run: as §2
DU-145 [10] = assay: Percent growth of prostate DU-145 cell line was determined at 10e-6 M concentration after 48 hr of exposing; format: functional, Homo sapiens
MCF7 [11] = assay: Percent growth of breast MCF-7 cell line was determined at 10e-6 M concentration after 48 h of exposing; format: functional, Homo sapiens
MCF7 [12] = assay: Percent growth of breast MCF-7 cell line was determined at 10e-5 M concentration after 48 hr of exposing; format: functional, Homo sapiens
MOLT-4 [13] = assay: Percent growth of leukemia MOLT-4 cell line was determined at 10e-6 M concentration after 48 h of exposing; format: functional, Homo sapiens; how it was run: as §1
MCF7 [14] = assay: Percent growth of breast MCF-7 cell line was determined at 10e-8 M concentration after 48 hr of exposing; format: functional, Homo sapiens
[15] = Cytotoxicity against human H460M cancer cell line was determined after 144 hr; format: functional, cell-based; details: Cancer cell lines; how it was run: as §2
[16] = Cytotoxicity against doxorubicin resistant LoVo cell line was determined against 1 hour; format: cell-based; details: Homo sapiens; how it was run: as §3
[17] = Cytotoxicity against human HCT116 cancer cell line was determined after 1 hr; format: cell-based; details: HCT-116, 1 h; how it was run: as §2
DU-145 [18] = assay: Percent growth of prostate DU-145 cell line was determined at 10e-5 M concentration after 48 hr of exposing; format: functional, Homo sapiens
786-0 [19] = assay: Percent growth of renal 786-O cell line was determined at 10e-5 M concentration after 48 hr of exposing; format: functional, Homo sapiens; how it was run: as §1
HCT-116 = assay: Cytotoxicity against human HCT116 cancer cell line was determined after 144 hr; format: functional, cell-based; details: HCT-116, 144 h; how it was run: as §2
786-0 [20] = assay: Percent growth of renal 786-O cell line was determined at 10e-8 M concentration after 48 h of exposing; format: functional, Homo sapiens; how it was run: as §1
OVCAR-4 [21] = assay: Percent growth of ovarian OVCAR-4 cell line was determined at 10e-5 M concentration after 48 hr of exposing; format: functional, Homo sapiens; how it was run: as §1
Nucleic Acid = assay: Binding site preference is determined as the ratio of Poly (dA-dT)2 to Poly (dG-dC)2; format: nucleic-acid assay
How it was run: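 Ethidium displacement fluorometry at pH 7.0 (10 mM Na2HPO4, 10 mM NaH2PO4, 1 mM EDTA) with 1.26 μM ethidium bromide and 1 μM [poly(dA-dT)]2 or [poly(dG-dC)]2, 20 °C. Ex 546 nm, em 595 nm, drug added serially from a DMSO stock. Preference taken from the [AT]/[GC] ratio of C50 values, counted significant only below 0.7 or above 1.3.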

PC-3 = assay: Cytotoxicity against human PC3 cancer cell line was determined after 144 hr; format: functional, cell-based; details: PC-3, 144 h; how it was run: as §2
SW-620 [22] = assay: Percent growth of colon SW-620 cell line was determined at 10e-8 M concentration after 48 hr of exposing; format: functional, Homo sapiens; how it was run: as §1
NCI-H460 [23] = assay: Percent growth of lung NCI-H460 cell line was determined at 10e-8 M concentration after 48 hr of exposing; format: functional, Homo sapiens; how it was run: as §1
[24] = Cytotoxicity against human H460M cancer cell line was determined after 1 hr; format: cell-based; details: Cancer cell lines; how it was run: as §2
MOLT-4 [25] = assay: Percent growth of leukemia MOLT-4 cell line was determined at 10e-8 M concentration after 48 hr of exposing; format: functional, Homo sapiens; how it was run: as §1
MOLT-4 [26] = assay: Percent growth of leukemia MOLT-4 cell line was determined at 10e-5 M concentration after 48 hr of exposing; format: functional, Homo sapiens; how it was run: as §1
OVCAR-4 [27] = assay: Percent growth of ovarian OVCAR-4 cell line was determined at 10e-8 M concentration after 48 hr of exposing; format: functional, Homo sapiens; how it was run: as §1
[28] = Percent growth of melanoma LOX IMV1 cell line was determined at 10e-6 M concentration after 48 hr of exposing; format: functional, Homo sapiens; how it was run: as §1
LoVo [29] = assay: Cytotoxicity against doxorubicin resistant LoVo cell line was determined against 144 hrs; format: functional, cell-based; details: Homo sapiens; how it was run: as §3
SNB-19 [30] = assay: Percent growth of CNS SNB-19 cell line was determined at 10e-5 M concentration after 48 hr of exposing; format: functional, Homo sapiens; how it was run: as §1
SNB-19 [31] = assay: Percent growth of CNS SNB-19 cell line was determined at 10e-6 M concentration after 48 hr of exposing; format: functional, Homo sapiens; how it was run: as §1
SW-620 [32] = assay: Percent growth of colon SW-620 cell line was determined at 10e-6 M concentration after 48 hr of exposing; format: functional, Homo sapiens; how it was run: as §1
HT-29 = assay: Cytotoxicity is determined as the concentration required to inhibit the growth of human colon adenocarcinoma (HT-29) cell line; format: functional, cell-based
LoVo [33] = assay: Cytotoxicity against human LoVo cancer cell line was determined after 144 hr; format: functional, cell-based; how it was run: as §3
SW-620 [34] = assay: Percent growth of colon SW-620 cell line was determined at 10e-5 M concentration after 48 hr of exposing; format: functional, Homo sapiens; how it was run: as §1
MKN-45 = assay: Cytotoxicity against human MKN45 cancer cell line was determined after 144 hr; format: functional, cell-based; details: MKN-45, 144 h; how it was run: as §2
NCI-H460 [35] = assay: Percent growth of lung NCI-H460 cell line was determined at 10e-5 M concentration after 48 hr of exposing; format: functional, Homo sapiens; how it was run: as §1
[36] = Percent growth of melanoma LOX IMV1 cell line was determined at 10e-8 M concentration after 48 hr of exposing; format: functional, Homo sapiens; how it was run: as §1
[37] = Percent growth of melanoma LOX IMV1 cell line was determined at 10e-5 M concentration after 48 hr of exposing; format: functional, Homo sapiens; how it was run: as §1

CN(C)CCn1c(=O)c2ccc(NCCCN(C)CCCNc3ccc4c(=O)n(CCN(C)C)c(=O)n5c6ccc([N+](=O)[O-])cc6c(=O)c3c45)c3c(=O)c4cc([N+](=O)[O-])ccc4n(c1=O)c23
Growth (NCI-H460 [1]): -36%
Growth (786-0 [2]): -4%
IC50 [3]: 1.3 nM
Growth (DU-145 [4]): 35%
IC50 [5]: 42 nM
Resistance index (LoVo [6]): 9
Growth (SNB-19 [7]): 37%
Growth (OVCAR-4 [8]): -54%
IC50 [9]: 11 nM
Growth (DU-145 [10]): -13%
Growth (MCF7 [11]): -2%
Growth (MCF7 [12]): -55%
Growth (MOLT-4 [13]): -31%
Growth (MCF7 [14]): 21%
IC50 [15]: 0.19 nM
IC50 [16]: 380 nM
IC50 [17]: 2.9 nM
Growth (DU-145 [18]): -83%
Growth (786-0 [19]): -63%
IC50 (HCT-116): 1.1 nM
Growth (786-0 [20]): 33%
Growth (OVCAR-4 [21]): -65%
Binding site preference (Nucleic Acid): 2.4
IC50 (PC-3): 4.5 nM
Growth (SW-620 [22]): 42%
Growth (NCI-H460 [23]): 10%
IC50 [24]: 0.93 nM
Growth (MOLT-4 [25]): -2%
Growth (MOLT-4 [26]): -50%
Growth (OVCAR-4 [27]): 31%
Growth [28]: -56%
IC50 (LoVo [29]): 67 nM
Growth (SNB-19 [30]): -66%
Growth (SNB-19 [31]): -25%
Growth (SW-620 [32]): 5%
IC50 (HT-29): < 0.1 nM
IC50 (LoVo [33]): 7.6 nM
Growth (SW-620 [34]): -16%
IC50 (MKN-45): 0.29 nM
Growth (NCI-H460 [35]): -60%
Growth [36]: 16%
Growth [37]: -69%
